This is an account of results in ChEMBL document CHEMBL4024713, “Novel aryl piperazines for alleviation of 'andropause' associated prostatic disorders and depression” (Eur J Med Chem, 2017).

One data set deals with Rattus norvegicus. The data set is described as follows: Toxicity in citral-induced prostatic hyperplasia Sprague-Dawley rat model assessed as effect on epididymis weight at 10 mg/kg, po administered once daily coadministered with citral for 21 days measured 24 hrs last post dose. The conditions noted are these: in vivo. The class given is organism-based.
Data set [1] can be described thus: Cmax in Sprague-Dawley rat serum at 10 mg/kg, iv administered as single dose by LC-MS/MS analysis. Type of data set: ADME, organism-based. More on the design: dose 10 mg/kg, route intravenous. In short, it runs like this:
(§1)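 Male Sprague Dawley rats (250 ± 25 g), fasted overnight (12-16 h), n = 3 per time point; single 10 mg/kg dose orally by feeding needle, or iv from DMSO solution. Serum, prostate and hypothalamus collected up to 48 h post oral dose; hypothalamus from three rats pooled. LC-MS/MS (MRM, phenacetin internal standard), linear 5-400 ng/mL; noncompartmental and compartmental analysis.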

Data set [2] is described as follows: Cmax in Sprague-Dawley rat hypothalamus at 10 mg/kg, po administered as single dose by LC-MS/MS analysis. More on the design: dose 10 mg/kg, route oral. The class given is ADME, organism-based. The gist of the method:
as §1

Data set [3] in a line: Ratio of drug level in prostate to serum in Sprague-Dawley rat at 10 mg/kg, po administered as single dose by LC-MS/MS analysis. Type of data set: ADME, organism-based. In short, it runs like this:
as §1

Data set [4] has as its system Mus musculus. The experiment in a line: Anti-depressant like activity in Swiss albino mouse assessed as reduction in immobility time at 20 mg/kg, po measured for 5 mins by tail suspension test. Type of data set: functional, organism-based. The gist of the method:
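Male Swiss albino mice dosed orally in 1% gum acacia; imipramine as standard. Each mouse suspended by the tail with tape to a horizontal bar 60 cm above the table. Immobility (no limb or body movement other than respiration) recorded for 5 min after 1 min acclimatization; N = 5.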

A short description of data set [5]: Tmax in Sprague-Dawley rat prostate at 10 mg/kg, po administered as single dose by LC-MS/MS analysis. Type of data set: ADME, organism-based, Prostate gland. The gist of the method: as §1
A short description of data set [6]: Oral bioavailability in Sprague-Dawley rat serum at 10 mg/kg administered as single dose by LC-MS/MS analysis. Type of data set: ADME, organism-based. In short, it runs like this: as §1
Data set [7] relates to Mus musculus. The data set is described as follows: Toxicity in Swiss albino mouse assessed as effect on locomotor activity at 20 mg/kg, po measured at 5 mins interval for 90 mins by open field test. Type of data set: organism-based. As to conditions: in vivo. The gist of the method:
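Male Swiss albino mice in an activity chamber, infrared beam-break counting over 24 intervals of 5 min (120 min). Oral dosing after the 6th interval; six animals per group.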

A short description of data set [8]: Cmax in Sprague-Dawley rat prostate at 10 mg/kg, po administered as single dose by LC-MS/MS analysis. More on the design: dose 10 mg/kg, route oral. The class given is ADME, organism-based, Prostate gland. In short, it runs like this:
as §1

Data set [9] can be described thus: AUClast in Sprague-Dawley rat serum at 10 mg/kg, po administered as single dose by LC-MS/MS analysis. The class given is ADME, organism-based. More on the design: dose 10 mg/kg, route oral, time 0 - last. The gist of the method:
as §1

Data set [10] can be described thus: Half life in Sprague-Dawley rat serum at 10 mg/kg, po administered as single dose by LC-MS/MS analysis. The class given is ADME, organism-based. The gist of the method:
as §1

Data set [11] concerns Mus musculus. The experiment in a line: Anti-depressant like activity in Swiss albino mouse assessed as reduction in immobility time at 20 mg/kg, po administered 60 mins prior to test measured for 5 mins by forced swim test relative to control. The class given is functional. More on the design: scale not given: the % may be the effect or the level left. In short, it runs like this: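 Male Swiss albino mice (20-25 g); compound 20 mg/kg, imipramine 60 mg/kg or fluoxetine 20 mg/kg given orally in 1% gum acacia (10 mL/kg). After 60 min: 15 min pre-swim in a water cylinder (10 cm depth, 25 ± 1 °C), then retest at 24 h. Immobility recorded for 5 min after 1 min acclimatization; N = 7-9, mean ± SEM, unpaired t-test.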

Data set [12] in a line: Volume of distribution at steady state in Sprague-Dawley rat serum at 10 mg/kg, iv administered as single dose by LC-MS/MS analysis. As to conditions: read-out: Vdss. The class given is ADME, organism-based. In short, it runs like this: as §1
A short description of data set [13]: Volume of distribution at steady state in Sprague-Dawley rat prostate at 10 mg/kg, po administered as single dose by LC-MS/MS analysis. As to conditions: in vivo. Type of data set: ADME, organism-based, Prostate gland. In short, it runs like this: as §1
The target in data set [14] is T1, Androgen receptor (Homo sapiens) (UniProt P10275).
T1 sequence (whole entry): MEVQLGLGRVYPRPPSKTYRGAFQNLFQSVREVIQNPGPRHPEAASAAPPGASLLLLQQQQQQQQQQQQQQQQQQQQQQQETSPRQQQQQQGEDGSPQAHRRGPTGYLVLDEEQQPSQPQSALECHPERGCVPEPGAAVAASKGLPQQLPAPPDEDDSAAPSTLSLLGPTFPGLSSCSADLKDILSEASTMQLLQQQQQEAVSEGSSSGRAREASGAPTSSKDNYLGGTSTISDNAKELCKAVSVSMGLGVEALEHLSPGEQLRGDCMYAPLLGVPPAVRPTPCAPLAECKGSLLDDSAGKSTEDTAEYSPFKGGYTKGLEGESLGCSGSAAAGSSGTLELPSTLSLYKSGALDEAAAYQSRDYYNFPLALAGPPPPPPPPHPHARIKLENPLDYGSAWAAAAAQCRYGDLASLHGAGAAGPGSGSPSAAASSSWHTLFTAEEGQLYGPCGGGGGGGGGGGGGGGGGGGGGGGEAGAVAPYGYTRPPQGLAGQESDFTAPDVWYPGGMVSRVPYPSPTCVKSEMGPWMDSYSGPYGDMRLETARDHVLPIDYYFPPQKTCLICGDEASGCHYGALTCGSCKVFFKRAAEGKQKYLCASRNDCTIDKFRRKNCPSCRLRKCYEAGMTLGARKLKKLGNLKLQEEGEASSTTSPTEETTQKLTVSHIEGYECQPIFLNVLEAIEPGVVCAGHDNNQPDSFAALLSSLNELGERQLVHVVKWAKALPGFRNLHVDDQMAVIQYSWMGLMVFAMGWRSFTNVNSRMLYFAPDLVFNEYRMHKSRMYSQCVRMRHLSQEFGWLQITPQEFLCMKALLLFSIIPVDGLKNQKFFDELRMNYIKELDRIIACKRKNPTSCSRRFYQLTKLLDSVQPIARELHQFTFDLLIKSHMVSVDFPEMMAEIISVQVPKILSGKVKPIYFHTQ
The data set is described as follows: Antagonist activity at AR (unknown origin) expressed in African green monkey COS7 cells at 7.5 uM after 24 hrs by dual luciferase reporter gene assay. Type of data set: cell-based. In short, it runs like this: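 Cos7 cells (AR-negative) transiently transfected for 8 h with pARE-E1B-LUC reporter plus pCR3.1.AR expression vector. Then in complete medium, treated with compound at 7.5 μM for 24 h; bicalutamide 3 μM as positive control. Luciferase normalized to pRL-SV40 internal control, expressed as RLU relative to control = 100%.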
(In general: In a reporter assay the amount or activity of a reporter protein is the signal.)

For the next data set, the system named is Hypothalamus. The experiment in a line: Clearance in Sprague-Dawley rat hypothalamus at 10 mg/kg, po administered as single dose by LC-MS/MS analysis. Type of data set: ADME, organism-based. The conditions noted are these: in vivo. In short, it runs like this:
as §1

The source made the active and inactive calls.

A word on the Cmax: it is the peak of the concentration-time curve. For orientation: Kp means the ratio of the level in a tissue or fluid to that in plasma or blood. The Tmax is the time at which the peak concentration occurs. For orientation: bioavailability means the share of a dose that reaches the circulation, judged against a reference dose that is usually intravenous. A word on the AUC(0-t): it is exposure summed from dosing to a finite time, without extrapolation to infinity. The term half-life denotes the time needed for the level to fall by half in the phase considered.

On to `c1ccc(N2CCN(CCCN3CCN(c4ccccn4)CC3)CC2)nc1`, for which the Activity result was “Non-Toxic” with Rattus norvegicus, “Non-Toxic” in the data set on Mus musculus [7] and 69.4% in the data set on Mus musculus [11]. Also, the values for the Cmax in [1], in [2] and in data set [8] were 520 ng/mL, 461 ng/g and 572 ng/g, respectively. In addition, the partition ratio (Kp) in data set [3] stood at 11.8. The outcome (with Mus musculus [4]; in [14]) was Active. Also, in data set [5], the Tmax came out at 4 h. This compound gave a bioavailability in data set [6] of 35.4%. Besides, the AUC(0-t) in [9] is 900 ng·h/mL. Also, the half-life in [10] was 5.4 h. In addition, the Vd in data set [12] was determined as 28.3 L/kg. In data set [13], this compound came in with a Vdss of 3.6 g/kg. The CL in the data set with Hypothalamus is 0.8 g/h/kg.
